# Assay: Displacement of [3H]RX821002 from alpha2 adrenoceptor in human prefrontal cortex neural membrane
# Format: tissue-based
# How it was run: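 Postmortem human PFC P2 membranes (homogenized in 5 mM Tris–HCl pH 7.4, 1 mM MgCl2, 0.25 M sucrose; stored at −70 °C) incubated in 50 mM Tris–HCl pH 7.5 with 1 nM [3H]RX821002 and competitor (10 concentrations) 30 min at 25 °C. Bound ligand separated by GF/C filtration and counted by scintillation. Non-specific binding with 10^-5 M adrenaline. Ki by one-site nonlinear regression, expressed as pKi.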
row,pKi,SMILES
1,4.72,N=C(N)Oc1ccc(Oc2ccc(OC(=N)N)cc2)cc1
2,4.49,N=C(N)Oc1ccc(Oc2ccc(O)cc2)cc1
3,9.04,COC1(C2=NCCN2)COc2ccccc2O1 (stereo unspecified)
4,5.27,N=C(N)Oc1ccc2c(c1)CCC2
5,5.1,N=C(N)Oc1ccc(Sc2ccc(OC(=N)N)cc2)cc1
6,4.98,N=C(N)Oc1ccc(Cc2ccc(O)cc2)cc1
7,5.4,N=C(N)Oc1ccc(Cc2ccc(OC(=N)N)cc2)cc1
8,7.11,N=C(N)Nc1ccc2c(c1)CCCC2
9,5.09,Cc1ccc(OC(=N)N)cc1
10,5.35,N=C(N)Oc1ccc2c(c1)CCCC2
11,4.94,N=C(N)Oc1ccc(Sc2ccc(O)cc2)cc1

# From ChEMBL document CHEMBL1156729, “Novel synthesis and pharmacological evaluation as alpha2-adrenoceptor ligands of O-phenylisouronium salts” (Bioorg Med Chem, 2008)
